Assay results from the array DNA melting data of Ke et al. (doi:10.1101/2024.01.08.574731).

Tests used:
[1] = folding enthalpy; higher = less favourable; fluorescence melt of hairpins on a sequencing array, two-state fit; conditions: sodium 0.088 M
Outline: (§1)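 With Cy3 and quencher oligos annealed, library hairpins on a sequenced MiSeq flow cell were imaged for Cy3 fluorescence in 50 mM Na-HEPES pH 8.0, 25 mM NaCl, in 2.5 °C steps up to 60 °C. Melting temperature and folding enthalpy were derived from bootstrapped two-state fits of signals normalised to pre-quench Cy3 and to control constructs. Four replicates were combined by inverse variance, with fitted temperatures raised by 9.35 °C to match UV melts.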

[2] = melting temperature; fluorescence melt of hairpins on a sequencing array, two-state fit, raised by 9.35 °C to match UV melts; conditions: sodium 0.088 M
Outline: as §1

GATCAACAGCTTGATC ((((((....))))))
folding enthalpy [1]: -29.1 kcal/mol | Tm [2]: 39.5 °C

GATTTTGAAAAAAATC ((((((....))))))
folding enthalpy [1]: -23.7 kcal/mol | Tm [2]: 40.7 °C

GATCACTCAGTGATC ((((((...))))))
folding enthalpy [1]: -35.5 kcal/mol | Tm [2]: 58.3 °C

GACCACCGAAAGGTTGTC (((.(((....))).)))
folding enthalpy [1]: -32.2 kcal/mol | Tm [2]: 48.2 °C

GATCAACACGTTGATC ((((((....))))))
folding enthalpy [1]: -40.2 kcal/mol | Tm [2]: 53.6 °C

GATCCGATTCGGATC ((((((...))))))
folding enthalpy [1]: -39.2 kcal/mol | Tm [2]: 58.3 °C

GTATAGTCGAAAGACTAC (((..(((....))))))
folding enthalpy [1]: -11.9 kcal/mol | Tm [2]: 32.6 °C

GCCCCGCGAAAGCATGGC (((..((....))..)))
folding enthalpy [1]: -17.4 kcal/mol | Tm [2]: 45.4 °C

CGAGCGGAAACGCGATCG ((((((....)))..)))
folding enthalpy [1]: -12.1 kcal/mol | Tm [2]: 47 °C

GTCACTGGAAACAGTGGC (.(((((....))))).)
folding enthalpy [1]: -40.8 kcal/mol | Tm [2]: 53.7 °C

GATCGGTACTCCGATC ((((((....))))))
folding enthalpy [1]: -38.3 kcal/mol | Tm [2]: 59.3 °C

GTCACCGAAAGGTCGGAC ((((((....)))..)))
folding enthalpy [1]: -16 kcal/mol | Tm [2]: 34.3 °C

GCTTGGCGAAAGCTCAGC (((..((....))..)))
folding enthalpy [1]: -15.2 kcal/mol | Tm [2]: 41.1 °C

GGCCCCGGAAACGGGACC ((.((((....)))).))
folding enthalpy [1]: -25.8 kcal/mol | Tm [2]: 59 °C

GACCCCGGAAACGGGGCC (.(((((....))))).)
folding enthalpy [1]: -12.9 kcal/mol | Tm [2]: 53.6 °C

GATCCGGGAAACCGGGTC ((.((((....)))).))
folding enthalpy [1]: -41.6 kcal/mol | Tm [2]: 54.5 °C

GCATCGAAAGATGC (((((....)))))
folding enthalpy [1]: -31.8 kcal/mol | Tm [2]: 69.2 °C

CGGTTCGGAAACGACCCG (((.(((....))).)))
folding enthalpy [1]: -33 kcal/mol | Tm [2]: 50 °C

GACTACGAAAGTAGGTC ((((((....))).)))
folding enthalpy [1]: -17.5 kcal/mol | Tm [2]: 48.7 °C

GAACGACGAAAGTCCTTC (((.(((....))).)))
folding enthalpy [1]: -14.3 kcal/mol | Tm [2]: 31.3 °C

GATTGGGGAAACCTAATC ((((.((....)).))))
folding enthalpy [1]: -29.3 kcal/mol | Tm [2]: 37.5 °C

GTTCTCGAAAGAGTAAC ((((((....))).)))
folding enthalpy [1]: -18.5 kcal/mol | Tm [2]: 34.9 °C

GCATAGCGAAAGCGCTGC (((..((....))..)))
folding enthalpy [1]: -16.5 kcal/mol | Tm [2]: 51.3 °C

GGGCGGTCGAAAGACCCC (((..(((....))))))
folding enthalpy [1]: -15.3 kcal/mol | Tm [2]: 53.9 °C

GCTACAGGAAACTGCAGC (((.(((....))).)))
folding enthalpy [1]: -28.3 kcal/mol | Tm [2]: 44.5 °C

GCGTCAGGAAACTGATGC ((.((((....)))).))
folding enthalpy [1]: -43.6 kcal/mol | Tm [2]: 54.5 °C

GTTAGCGAAAGCTAAC ((((((....))))))
folding enthalpy [1]: -28.2 kcal/mol | Tm [2]: 66.4 °C

GGATTCCGAAAGGATCC (((.(((....))))))
folding enthalpy [1]: -29.1 kcal/mol | Tm [2]: 49.6 °C

GCATAAGGAAACTTATGC (((((((....)))))))
folding enthalpy [1]: -39.1 kcal/mol | Tm [2]: 54.7 °C

GCCAACGAAAGTTGCGGC ((((((....)))..)))
folding enthalpy [1]: -16.9 kcal/mol | Tm [2]: 51.5 °C

GGTCCGGGAAACCGGGCC ((.((((....)))).))
folding enthalpy [1]: -32.5 kcal/mol | Tm [2]: 68 °C

GATCGGCCACCGATC ((((((...))))))
folding enthalpy [1]: -31.7 kcal/mol | Tm [2]: 55.1 °C

GTGCACGAAAGTGGCCAC ((((((....)))..)))
folding enthalpy [1]: -13.3 kcal/mol | Tm [2]: 40.6 °C

GCGATGCGAAAGCCTAGC ((.(.((....)).).))
folding enthalpy [1]: -21.8 kcal/mol | Tm [2]: 45 °C

GATCCCTACGGGATC ((((((...))))))
folding enthalpy [1]: -32.5 kcal/mol | Tm [2]: 67.9 °C

GGGGTGGGAAACCACTCC ((.((((....)))).))
folding enthalpy [1]: -35.1 kcal/mol | Tm [2]: 54.6 °C

GATATAGGAAACTGTATC ((((.((....)).))))
folding enthalpy [1]: -21.4 kcal/mol | Tm [2]: 34.6 °C

GAATGAGGAAACTTATTC ((((.((....)).))))
folding enthalpy [1]: -20.4 kcal/mol | Tm [2]: 29.6 °C

GATGATGGAAACATCATC (((((((....)))))))
folding enthalpy [1]: -45 kcal/mol | Tm [2]: 58.1 °C

GATCATCCCCATGATC ((((((....))))))
folding enthalpy [1]: -34.9 kcal/mol | Tm [2]: 46.2 °C

GTTGACGAAAGTCTAAAC ((((((....)))..)))
folding enthalpy [1]: -12.8 kcal/mol | Tm [2]: 30.4 °C

GATGACGAAAGTCTCATC ((((((....)))..)))
folding enthalpy [1]: -9.72 kcal/mol | Tm [2]: 32.5 °C

GATCCCATAGGGATC ((((((...))))))
folding enthalpy [1]: -36.9 kcal/mol | Tm [2]: 67 °C

GTCATACGAAAGTACGAC (((.(((....))).)))
folding enthalpy [1]: -28.7 kcal/mol | Tm [2]: 42.9 °C

GATCAAAATCTTGATC ((((((....))))))
folding enthalpy [1]: -27.8 kcal/mol | Tm [2]: 39.9 °C

GATCTCATATGAGATC ((((((....))))))
folding enthalpy [1]: -43.8 kcal/mol | Tm [2]: 54.2 °C

GGCGTTTCGAAAGAAGCC (((..(((....))))))
folding enthalpy [1]: -23.8 kcal/mol | Tm [2]: 42.5 °C

CGATGACGGAAACGTTCG (((..(((....))))))
folding enthalpy [1]: -29.1 kcal/mol | Tm [2]: 36.7 °C

GCAGGCGAAAGCCCCTGC ((((((....)))..)))
folding enthalpy [1]: -15.9 kcal/mol | Tm [2]: 40.6 °C

GCGAAGCGAAAGCATGGC ((.(.((....)).).))
folding enthalpy [1]: -5.07 kcal/mol | Tm [2]: 40 °C

GATCAATTAATTGATC ((((((....))))))
folding enthalpy [1]: -42 kcal/mol | Tm [2]: 48.8 °C

GGGCACGAAAGTGGTCCC ((((((....)))..)))
folding enthalpy [1]: -17.5 kcal/mol | Tm [2]: 52.5 °C

GCGACGTCGAAAGACCGC (((..(((....))))))
folding enthalpy [1]: -25.4 kcal/mol | Tm [2]: 50.6 °C

GGCACTGGAAACAATGCC ((((.((....)).))))
folding enthalpy [1]: -29.6 kcal/mol | Tm [2]: 42.7 °C

CGGTCGGAAACGACCCG ((((((....))).)))
folding enthalpy [1]: -10 kcal/mol | Tm [2]: 51.5 °C

GTTTGGGGAAACTCGAAC (((.(.(....).).)))
folding enthalpy [1]: -17.6 kcal/mol | Tm [2]: 30.8 °C

GGATGGGGAAACTCGTCC (((.(.(....).).)))
folding enthalpy [1]: -25.2 kcal/mol | Tm [2]: 38.5 °C

GGCGTCGAAAGACCTGCC ((((((....)))..)))
folding enthalpy [1]: -18.5 kcal/mol | Tm [2]: 46.6 °C

GATCAGATCTCTGATC ((((((....))))))
folding enthalpy [1]: -40 kcal/mol | Tm [2]: 50.7 °C

GGTTTTGGAAACGAAACC (((((.(....).)))))
folding enthalpy [1]: -43.9 kcal/mol | Tm [2]: 47.5 °C

GCAAAGCGAAAGCATAGC ((.(.((....)).).))
folding enthalpy [1]: -9.41 kcal/mol | Tm [2]: 33.4 °C

ACAAAGAAATTTGT (((((....)))))
folding enthalpy [1]: -6.26 kcal/mol | Tm [2]: 22.5 °C

GATCGTCCGGACGATC ((((((....))))))
folding enthalpy [1]: -52.6 kcal/mol | Tm [2]: 62.8 °C

GTGTGGCGAAAGCCCAC (((.(((....))))))
folding enthalpy [1]: -18.6 kcal/mol | Tm [2]: 63 °C

GTGTATGGAAACATACGC (.(((((....))))).)
folding enthalpy [1]: -20.1 kcal/mol | Tm [2]: 48.5 °C

GCTGAGCGAAAGCCCAGC ((((.((....)).))))
folding enthalpy [1]: -47.6 kcal/mol | Tm [2]: 63.9 °C

GATCCCGTCGGGGATC ((((((....))))))
folding enthalpy [1]: -35.1 kcal/mol | Tm [2]: 64.1 °C

GAATTCGGAAACGAATCC (.(((((....))))).)
folding enthalpy [1]: -16.6 kcal/mol | Tm [2]: 36.8 °C

GCACCTCGAAAGAGATGC (((.(((....))).)))
folding enthalpy [1]: -40.3 kcal/mol | Tm [2]: 50.6 °C
